Laboratory results taken from ChEMBL document CHEMBL4196178, “Structure-Based Drug Design of Potent Pyrazole Derivatives against Rhinovirus Replication” (J Med Chem, 2018).

Assay: Selectivity index, ratio of CC50 for human HeLa Rh cells to EC50 for Rhinovirus B14 capsid infected in human HeLa Rh cells
Type: toxicity, cell-based
Settings: read-out: Ratio CC50/EC50
How it was run: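 SI = CC₅₀/EC₅₀ for RV-B14 in HeLa Rh cells, both from the same 3-day 35 °C MTS CPE assay. CC₅₀ was obtained by light-microscope scoring of compound-treated uninfected cells, and EC₅₀ from MTS dose-response. Both values were derived by logarithmic interpolation and reported as median ± median absolute deviation.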
In the case of `O=[N+]([O-])c1cc(-c2cncs2)ccc1CC(O)c1ccc(-n2cncn2)cc1` (racemic), the selectivity ratio is reported as 110.
`COC(=O)c1ccc(CC(O)c2ccc(-c3ccncc3)cc2)c([N+](=O)[O-])c1` (racemic) gave a selectivity ratio of over 41.
With `Cn1nc(C(F)(F)F)cc1-c1ccc(CC(O)c2ccc(-n3cccn3)cc2)c([N+](=O)[O-])c1` (racemic) the selectivity ratio was 29.
`O=[N+]([O-])c1cc(-c2ccco2)ccc1CC(O)c1ccc(-c2ccncc2)cc1` (racemic) gave a selectivity ratio of over 72.
Work on `O=[N+]([O-])c1cc(Cl)ccc1CC(O)c1ccc(-n2cccn2)cc1` (racemic) yielded a selectivity ratio of over 781.

Assay: Cytotoxicity against human HeLa Rh cells assessed as reduction in cell viability after 3 days by MTS assay
Type: cell-based
Settings: not given
`O=[N+]([O-])c1cc(-c2cncs2)ccc1CC(O)c1ccc(-n2cncn2)cc1` (racemic) gave a CC50 at 72 h of 44 µM.
`COC(=O)c1ccc(CC(O)c2ccc(-c3ccncc3)cc2)c([N+](=O)[O-])c1` (racemic) showed a CC50 at 72 h of over 264 µM.
`Cn1nc(C(F)(F)F)cc1-c1ccc(CC(O)c2ccc(-n3cccn3)cc2)c([N+](=O)[O-])c1` (racemic) showed a CC50 at 72 h of 14 µM.
Work on `O=[N+]([O-])c1cc(-c2ccco2)ccc1CC(O)c1ccc(-c2ccncc2)cc1` (racemic) yielded a CC50 at 72 h of over 86 µM.
`O=[N+]([O-])c1cc(Cl)ccc1CC(O)c1ccc(-n2cccn2)cc1` (racemic) showed a CC50 at 72 h of over 100 µM.
